Compound activity as filed in PubChem BioAssay.
GalR3 antag: blocks the human galanin receptor 3 | HEK293 GalR3-CNG cAMP membrane potential fluorescence; galR3 body fused to GalR1 C-terminus | inhibition, % at 3 µM | 360,000 compounds, 0.44% hits | AID 651719;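 active means inhibition above the screen-wide average plus 3 SD, cut at about 13% in these data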;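 further: forskolin and galanin both at EC90 stimulate the cells; cAMP rise reported by CNG channel membrane potential dye signal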
Target sequence (O60755 1-299 limits assumed): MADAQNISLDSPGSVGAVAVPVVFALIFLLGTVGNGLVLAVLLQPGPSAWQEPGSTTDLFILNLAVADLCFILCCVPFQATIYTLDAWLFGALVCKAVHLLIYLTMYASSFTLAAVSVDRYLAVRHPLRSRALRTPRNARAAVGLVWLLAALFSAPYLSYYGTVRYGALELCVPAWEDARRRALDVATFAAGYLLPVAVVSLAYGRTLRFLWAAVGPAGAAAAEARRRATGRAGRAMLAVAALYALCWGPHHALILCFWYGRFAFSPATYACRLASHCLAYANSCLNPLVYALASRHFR
NR2E3 ag-1: agonists of human NR2E3 nuclear receptor; CHO-S Gal4-NCOR/VP16-NR2E3 two-hybrid, luciferase; inhibition of corepressor binding, % at 3.98 µM; 360,000 compounds, 0.35% hits; AID 602229;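 active means inhibition above the mean of all tested compounds plus 3 SD, cut at about 70% in these data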;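 further: higher means lower luciferase signal from less NR2E3 corepressor binding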
SMARCA2 act: increases SMARCA2 function in MMTV reporter cells; activation, % at 9.1 µM; 370,000 compounds, 1% hits; MG213 cells, MMTV-luciferase reporter, dexamethasone, overnight; in the data active means activation above about 7.8%
NR2F2 inh: NR2F2 (human) inhibition, primary screen; P24468; inhibition, % at 8.6 µM; 370,000 compounds, 0.7% hits; HEK293T NGFI-A luciferase reporter, luminescence;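 active means inhibition above a per-plate cutoff, mean inhibition of test wells between control levels plus 3 SD, cut at about 38% in these data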;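 further: cells cotransfected with COUP-TFII expression vector driving the NGFI-A reporter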
Target sequence (P24468 whole entry, looked up): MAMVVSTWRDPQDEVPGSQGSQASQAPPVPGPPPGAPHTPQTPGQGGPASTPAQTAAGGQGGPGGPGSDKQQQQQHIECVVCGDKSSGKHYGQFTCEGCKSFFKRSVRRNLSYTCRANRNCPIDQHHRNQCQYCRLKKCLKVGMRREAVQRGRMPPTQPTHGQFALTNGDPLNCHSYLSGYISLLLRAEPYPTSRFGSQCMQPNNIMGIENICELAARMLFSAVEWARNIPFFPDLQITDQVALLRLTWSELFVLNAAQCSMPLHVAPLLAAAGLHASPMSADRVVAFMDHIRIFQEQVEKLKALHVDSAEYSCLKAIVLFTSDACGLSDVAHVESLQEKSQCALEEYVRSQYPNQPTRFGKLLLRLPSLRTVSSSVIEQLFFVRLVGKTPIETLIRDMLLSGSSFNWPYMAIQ
NR2E3 ag-2: NR2E3 (human) agonism; Q9Y5X4; GST-NR2E3/biotin-RetCOR TR-FRET, 1536-well; inhibition of corepressor binding, % at 4.78 µM; 320,000 compounds, 0.12% hits; AID 2300;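 active means percent inhibition above the cutoff of mean plus 3 SD of all tested compounds, set per screening campaign, cut at about 20% in these data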
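Material – GST-tagged NR2E3 plus biotinylated RetCOR corepressor · Quantity – NR2E3 fusion 1.35 nM · Times – 5 h incubation at 4 °C · Medium – pH 7.5 Tris-based buffer · Technique – TR-FRET, Eu(K)-anti-GST donor, streptavidin-D2 acceptor, ex 340, em 617/671 nm · Benchmarks – high control biotin, low control 0.6% DMSO · Format – 1536-well plates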
Gal4-VP16 ctr: counter-screen for COUP-TFII antagonists: inhibitors of VP16; shares compounds with NR2F2 inh; HEK293 Gal4-VP16 luciferase reporter, luminescence; inhibition, % at 8.5 µM; 2,500 compounds, 25% hits; AID 687007; in the data active means inhibition above about 13%
NR2F2 inh conf: confirmation of human COUP-TFII (NR2F2) inhibitors; inhibition, % at 8.5 µM; HEK293 NGFI-A luciferase reporter, luminescence; 2,500 compounds, 45% hits; AID 687008; shares compounds with NR2F2 inh;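 active means mean inhibition over three repeats above a set limit taken from the earlier primary screen, cut at about 38% in these data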
Large screens that a line does not name were inactive (follow-up assays come after a bar, where shown). This is a sample that favours compounds with a hit; in the whole collection about 2.2% have one here.

Cc1cc(C(=O)CN2C(=O)c3ccccc3S2(=O)=O)c(C)n1C(C)C	NR2F2 inh 63 | Gal4-VP16 ctr 49 | NR2F2 inh conf 63
CCCCN1C=CC(=C2C(=O)c3ccccc3C2=O)C=C1	NR2F2 inh 79.8 | Gal4-VP16 ctr 66.8 | NR2F2 inh conf 67.0
Cc1ccc(-c2noc(CCCC(=O)NC3CCCC3)n2)cc1	NR2F2 inh 48 | Gal4-VP16 ctr 16 | NR2F2 inh conf inactive
O=C(OCC#CCSc1nnc(-c2cccc3ccccc23)o1)c1ccncc1	none (no result: GalR3 antag, NR2E3 ag-1, SMARCA2 act, NR2E3 ag-2)
Cc1c(CCC(=O)N2CCC(C(=O)O)CC2)c(=O)oc2cc3oc4c(c3cc12)CCCC4	NR2F2 inh 60.5 | Gal4-VP16 ctr inactive | NR2F2 inh conf inactive
Cc1oc2cc3oc(=O)c(CCC(=O)N4CCC(C(=O)O)(c5ccccc5)CC4)c(C)c3cc2c1C	none (no result: NR2E3 ag-2)
COC(=O)C1CCN(C(=O)c2cc(-c3ccc(Cl)s3)nc3ccccc23)CC1	NR2F2 inh 38 | Gal4-VP16 ctr inactive | NR2F2 inh conf inactive
O=C(CCCc1nc(-c2ccc(Cl)cc2)no1)Nc1cccnc1	NR2F2 inh 41 | Gal4-VP16 ctr inactive | NR2F2 inh conf inactive
Cc1sc(-c2ccccn2)nc1OC(=O)c1ccc(F)cc1F	NR2F2 inh 38 | Gal4-VP16 ctr inactive | NR2F2 inh conf inactive
Cc1ccc2c(c1)-c1c(cnn1CC(=O)NCCc1ccc(Cl)cc1)CO2	none (no result: GalR3 antag, NR2E3 ag-1, NR2E3 ag-2)
COC(=O)N1CCC[C@H]1c1cccc2[nH]cc(C)c12	none (no result: GalR3 antag, NR2E3 ag-1, NR2E3 ag-2)
CCc1ccc(C(=O)Nc2nc3ccccc3[nH]2)cc1	NR2F2 inh 74 | Gal4-VP16 ctr inactive | NR2F2 inh conf inactive
Cc1cc(C)n2c(Nc3ccc4c(c3)OCCO4)c(-c3cc4ccccc4o3)nc2n1	NR2F2 inh 51.3 (no result: NR2E3 ag-2) | Gal4-VP16 ctr inactive | NR2F2 inh conf inactive
CC(C)[C@H](N)C(=O)N[C@@H](Cc1ccccc1)C(=O)N1CCC2CCN(S(=O)(=O)c3ccccc3)CC21 (stereo partly drawn)	none (no result: GalR3 antag, NR2E3 ag-1, NR2E3 ag-2)
O=C(c1cccc(C(F)(F)F)c1)N1CC[C@H]2[C@H](CCCN2Cc2ccc(F)cc2)C1	none (no result: GalR3 antag, NR2E3 ag-1, NR2E3 ag-2)
CC(=O)N/C(N)=N/c1nc2cc([N+](=O)[O-])ccc2o1	none
Cc1c(CCC(=O)N2CCC(C(=O)O)(c3ccccc3)CC2)c(=O)oc2cc3oc4c(c3cc12)CCCC4	NR2F2 inh 53.4 | Gal4-VP16 ctr 37.0 | NR2F2 inh conf inactive
Cc1cc2c(Nc3ccccc3)ncnc2s1	none
CCOC(=O)[C@]12CCCC=C1N(CCCOC)C(=O)[C@@H]2CC(=O)N1CCC(c2ccccc2)CC1	none (no result: GalR3 antag, NR2E3 ag-1, NR2E3 ag-2)
Cc1ccc(NS(=O)(=O)c2cccc(C(=O)NC3CCN(Cc4ccccc4)CC3)c2)c(C)c1	NR2F2 inh 56 (no result: NR2E3 ag-2) | Gal4-VP16 ctr inactive | NR2F2 inh conf inactive
COC(=O)[C@]12C[C@H](CC(=O)N3CCSCC3)C(=O)N(CCc3ccc(OC)c(OC)c3)C1=C[C@H](COCc1ccccc1)O[C@@H]2C	none (no result: GalR3 antag, NR2E3 ag-1, NR2E3 ag-2)
CC(=O)N1CCN(c2ccc(NC(=O)c3ccccc3Cl)cc2)CC1	none
Clc1cccc(CNc2nc(-c3ccccn3)nnc2-c2ccccc2)c1	NR2F2 inh 38.4 (no result: GalR3 antag, NR2E3 ag-1, SMARCA2 act, NR2E3 ag-2) | Gal4-VP16 ctr inactive | NR2F2 inh conf inactive
Cc1ccccc1CN1CCCCC(NC(=O)c2ccccc2F)C1=O (stereo not drawn)	none (no result: GalR3 antag, NR2E3 ag-1, NR2E3 ag-2)
CCN(CC)C(=O)CC[C@@H]1CC[C@]2(CCCN(Cc3cccnc3)C2)O1	none (no result: GalR3 antag, NR2E3 ag-1, NR2E3 ag-2)
CCCC1CCC2(CC1)CCC2OC(=S)Nc1cccc(I)c1 (stereo not drawn)	none (no result: GalR3 antag, NR2E3 ag-1, SMARCA2 act, NR2E3 ag-2)
CC(=O)c1cn(CCOc2ccc(F)cc2)c2ccccc12	NR2F2 inh 47 | Gal4-VP16 ctr inactive | NR2F2 inh conf inactive
Cc1ccc(C)c(OCc2cc(C(=O)NC3CCN(Cc4ccccc4)CC3)no2)c1	NR2F2 inh 48 | Gal4-VP16 ctr inactive | NR2F2 inh conf inactive
O=C(O)CCCN1C(=O)/C(=C\c2ccco2)SC1=S	NR2F2 inh 44 (no result: NR2E3 ag-2) | Gal4-VP16 ctr 50 | NR2F2 inh conf inactive
COc1ccc(S(=O)(=O)NCc2cccnc2)cc1Br	NR2F2 inh 48 | Gal4-VP16 ctr inactive | NR2F2 inh conf 39
CCOc1cc(CNCc2ccncc2)cc(Br)c1OCc1ccccc1F	NR2F2 inh 38 | Gal4-VP16 ctr inactive | NR2F2 inh conf inactive
Cc1c(C=O)c2ccccc2n1CCOc1ccccc1F	NR2F2 inh 45.0 | Gal4-VP16 ctr inactive | NR2F2 inh conf inactive
CN(C)c1ccc(N=Nc2nc3ccccc3n2C)cc1	NR2F2 inh 60.6 | Gal4-VP16 ctr inactive | NR2F2 inh conf inactive
COC(=O)[C@@]12CCCCC=C1N(CCc1ccc(Cl)cc1)C(=O)[C@H]2CC(=O)NCCc1ccccc1OC	none (no result: GalR3 antag, NR2E3 ag-1, NR2E3 ag-2)
O=C(O)CCCc1ccc2c(c1)CCc1ccccc1-2	NR2F2 inh 75 | Gal4-VP16 ctr 57 | NR2F2 inh conf 49
COC(=O)[C@]12C[C@H](CC(=O)NCc3cccc4ccccc34)C(=O)N(CCC3=CCCCC3)C1=C[C@H](C(C)C)O[C@@H]2C1CC1	none (no result: GalR3 antag, NR2E3 ag-1, NR2E3 ag-2)
O=C(Nc1ccc(S(=O)(=O)NCc2cccnc2)cc1)c1ccccc1Cl	NR2F2 inh 40 | Gal4-VP16 ctr inactive | NR2F2 inh conf inactive
COc1ccc(Cn2c(NC(=O)c3ccccc3)nc(Cc3ccccc3)c2-c2ccccc2)c(OC)c1	none (no result: GalR3 antag, NR2E3 ag-1, NR2E3 ag-2)
O=C(c1cncnc1)N1CCC(n2nnc3ncccc32)CC1	none (no result: GalR3 antag, NR2E3 ag-1, NR2E3 ag-2)
CCN1CCN(c2cc(C)c3cc(NC(=S)N4CC(C)CC(C)C4)ccc3n2)CC1 (stereo not drawn)	none (no result: NR2E3 ag-2)
Cc1cc(N2CCCC2)ccc1NC(=O)COc1cccc(C(F)(F)F)c1	NR2F2 inh 40.0 | Gal4-VP16 ctr inactive | NR2F2 inh conf inactive
Cc1ccc(NC(=O)c2ccc3c(c2)CCN3S(C)(=O)=O)cc1C	none
COc1ccc2c(c1)c(C(=O)N/N=C/c1ccccc1Cl)c(C)n2C	none
COc1ccccc1NC(=O)OCCN1CCCC12CCC(c1ccccc1)CC2 (stereo not drawn)	none (no result: GalR3 antag, NR2E3 ag-1, SMARCA2 act, NR2E3 ag-2)
CC(/C=C1\SC(=O)N(CCCC(=O)O)C1=O)=C\c1ccccc1	NR2F2 inh 92 | Gal4-VP16 ctr 92 | NR2F2 inh conf 100
CCN1CCN(c2cc(C)c3cc(NC(=S)N4CCCC(C)C4)ccc3n2)CC1 (stereo not drawn)	NR2F2 inh 46 | Gal4-VP16 ctr 26 | NR2F2 inh conf inactive
Cc1cccc(C(=O)NCC(=O)NC2CCN(Cc3ccccc3)CC2)c1	none
CN(C)c1ccc(Nc2ncnc3ccc(Br)cc23)cc1	NR2F2 inh 38 | Gal4-VP16 ctr inactive | NR2F2 inh conf inactive
CCn1c(SCC(=O)c2[nH]c(C)c(C(C)=O)c2C)nnc1-c1cccs1	NR2F2 inh 52.4 | Gal4-VP16 ctr inactive | NR2F2 inh conf inactive
COC(=O)c1cnn(-c2ccc(Cl)cc2)c1/C=N/NC(N)=S	NR2F2 inh 43 | Gal4-VP16 ctr inactive | NR2F2 inh conf inactive
Cc1ccc(Cl)c2c1NC(=O)C2(O)CC(=O)c1ccc(Br)cc1 (stereo not drawn)	none
Cc1ccc(CN2CCCCC(NC(=O)C(C)(C)C)C2=O)cc1 (stereo not drawn)	none (no result: GalR3 antag, NR2E3 ag-1, NR2E3 ag-2)
CCOc1ccc(CNC(=O)CCCn2nc(CC)n3c(cc4occc43)c2=O)cc1	none
COc1ccc2c(ccc[n+]2[O-])c1	none (no result: NR2E3 ag-2)
Cc1c(CCC(=O)N[C@@H](C)C(=O)O)c(=O)oc2cc3oc4c(c3cc12)CCCC4	NR2F2 inh 46.8 | Gal4-VP16 ctr 32.6 | NR2F2 inh conf inactive
CN(Cc1ccc(OCC(O)CN2CCCCC2)cc1)Cc1ccnc2ccccc12 (stereo not drawn)	NR2F2 inh 59.4 (no result: NR2E3 ag-2) | Gal4-VP16 ctr inactive | NR2F2 inh conf 44.4
